Assay results taken from ChEMBL document CHEMBL3877241 (J Med Chem, 2016).

Experiments:
[1] = Half life in rat liver microsomes at 3 uM preincubated for 5 mins followed by NADPH addition by LC-MS/MS analysis; type: ADME
Procedure, shortened: (§1)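 Male and female rat liver microsomes (0.3 mg protein/mL final) with compound at 3 μM final in 0.1 M phosphate buffer pH 7.4. Preincubated 5 min at 37 °C, then started with NADPH (1 mM final). Sampled at 0, 5, 10, 15, 30 and 45 min and quenched with cold acetonitrile containing internal standard. Read by LC-MS/MS; run in triplicate; midazolam (3 μM) as positive control.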

[2] = Apparent intrinsic clearance in rat liver microsomes at 3 uM preincubated for 5 mins followed by NADPH addition measured after 45 mins by LC-MS/MS analysis; type: ADME; details: read-out: CLH(app); procedure, shortened: as §1
[3] = target: Tyrosine-protein kinase JAK2 (Homo sapiens, UniProt O60674); assay: Inhibition of human JAK2 JH1 catalytic domain (A829 to G1132 residues) expressed in mammalian expression system assessed as residual activity at 100 nM by KINOMEScan assay relative to control
Tyrosine-protein kinase JAK2, sequence (O60674 whole entry, the tested form may be a part): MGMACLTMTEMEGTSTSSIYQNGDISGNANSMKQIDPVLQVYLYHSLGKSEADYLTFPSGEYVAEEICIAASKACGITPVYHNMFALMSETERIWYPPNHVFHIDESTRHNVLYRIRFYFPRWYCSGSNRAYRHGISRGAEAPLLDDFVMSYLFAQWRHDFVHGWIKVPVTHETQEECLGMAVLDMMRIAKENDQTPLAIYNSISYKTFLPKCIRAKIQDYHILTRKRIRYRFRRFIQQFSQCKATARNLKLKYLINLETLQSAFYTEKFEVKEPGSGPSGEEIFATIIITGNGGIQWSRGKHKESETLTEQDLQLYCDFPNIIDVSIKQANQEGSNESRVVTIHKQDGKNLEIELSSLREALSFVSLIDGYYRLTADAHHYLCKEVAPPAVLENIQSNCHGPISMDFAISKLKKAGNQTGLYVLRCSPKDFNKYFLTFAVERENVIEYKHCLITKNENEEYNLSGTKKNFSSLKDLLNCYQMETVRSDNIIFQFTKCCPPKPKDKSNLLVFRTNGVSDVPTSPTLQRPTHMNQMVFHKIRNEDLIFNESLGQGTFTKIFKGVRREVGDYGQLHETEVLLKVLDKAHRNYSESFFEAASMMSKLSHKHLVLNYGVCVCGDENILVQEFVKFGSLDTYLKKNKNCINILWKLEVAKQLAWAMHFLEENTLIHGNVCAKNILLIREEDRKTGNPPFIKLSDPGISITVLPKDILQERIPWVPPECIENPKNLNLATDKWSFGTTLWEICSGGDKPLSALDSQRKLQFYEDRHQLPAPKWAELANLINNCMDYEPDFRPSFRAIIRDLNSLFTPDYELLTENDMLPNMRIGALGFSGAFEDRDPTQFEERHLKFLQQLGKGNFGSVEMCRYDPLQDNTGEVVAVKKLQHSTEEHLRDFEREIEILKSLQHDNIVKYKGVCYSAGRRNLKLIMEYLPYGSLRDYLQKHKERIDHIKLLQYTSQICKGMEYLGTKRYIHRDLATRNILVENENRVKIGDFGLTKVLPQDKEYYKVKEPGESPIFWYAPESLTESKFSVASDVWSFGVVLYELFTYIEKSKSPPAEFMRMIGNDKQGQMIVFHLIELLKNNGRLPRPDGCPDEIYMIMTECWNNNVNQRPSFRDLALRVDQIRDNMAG
Procedure, shortened: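 DiscoveRx KINOMEscan competition binding against ATP sites in a 97-kinase panel, with compound at 100 nM. Binding reported as % of control.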

[4] = target: T1, Protein deacetylase HDAC6 (Homo sapiens, UniProt Q9UBN7); assay: (§2) Inhibition of full length human recombinant N-terminal GST-tagged HDAC6 (1 to 1215 residues) expressed in sf9 cells preincubated with enzyme followed by fluorogenic Arg-His-Lys-Lys(Ac)-AMC substrate addition measured after 2 hrs by fluorescence assay
T1 sequence (Q9UBN7 whole entry): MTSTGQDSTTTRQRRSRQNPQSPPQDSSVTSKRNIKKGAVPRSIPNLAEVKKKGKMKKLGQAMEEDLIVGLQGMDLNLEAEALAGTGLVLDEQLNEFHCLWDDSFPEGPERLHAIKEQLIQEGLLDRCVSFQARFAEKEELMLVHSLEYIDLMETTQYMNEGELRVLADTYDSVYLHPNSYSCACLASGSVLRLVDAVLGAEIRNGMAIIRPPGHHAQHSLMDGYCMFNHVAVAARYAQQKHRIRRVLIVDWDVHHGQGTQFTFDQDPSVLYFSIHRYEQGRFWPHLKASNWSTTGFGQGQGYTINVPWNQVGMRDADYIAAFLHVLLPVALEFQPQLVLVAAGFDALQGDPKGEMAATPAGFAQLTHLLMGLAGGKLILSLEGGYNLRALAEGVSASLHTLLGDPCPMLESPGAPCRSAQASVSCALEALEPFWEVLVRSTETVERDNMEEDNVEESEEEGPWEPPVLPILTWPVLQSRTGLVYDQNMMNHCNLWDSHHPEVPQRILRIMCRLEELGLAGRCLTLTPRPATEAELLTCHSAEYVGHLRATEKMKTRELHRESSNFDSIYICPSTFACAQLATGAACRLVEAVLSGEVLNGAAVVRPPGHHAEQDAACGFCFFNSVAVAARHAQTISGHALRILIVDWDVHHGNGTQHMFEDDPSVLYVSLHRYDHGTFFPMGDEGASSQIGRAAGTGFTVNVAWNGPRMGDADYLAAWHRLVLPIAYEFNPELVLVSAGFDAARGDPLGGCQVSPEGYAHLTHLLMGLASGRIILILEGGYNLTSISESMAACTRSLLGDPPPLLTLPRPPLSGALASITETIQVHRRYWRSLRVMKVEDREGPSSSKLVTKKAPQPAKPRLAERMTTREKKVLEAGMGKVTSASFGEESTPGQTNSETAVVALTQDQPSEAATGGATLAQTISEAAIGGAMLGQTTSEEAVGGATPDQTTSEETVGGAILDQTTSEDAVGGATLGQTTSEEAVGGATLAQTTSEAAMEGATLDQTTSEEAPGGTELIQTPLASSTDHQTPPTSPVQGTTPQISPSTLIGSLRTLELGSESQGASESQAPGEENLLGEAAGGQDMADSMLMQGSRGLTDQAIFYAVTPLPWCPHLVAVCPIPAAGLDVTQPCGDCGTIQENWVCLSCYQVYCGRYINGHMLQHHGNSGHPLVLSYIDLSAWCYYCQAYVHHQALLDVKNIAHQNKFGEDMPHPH

[5] = target: High affinity nerve growth factor receptor (Homo sapiens, UniProt P04629); assay: Inhibition of human NTRK1 (G475 to G790 residues) expressed in mammalian expression system assessed as residual activity at 100 nM by KINOMEScan assay relative to control
High affinity nerve growth factor receptor, sequence (P04629 33-796 limits assumed): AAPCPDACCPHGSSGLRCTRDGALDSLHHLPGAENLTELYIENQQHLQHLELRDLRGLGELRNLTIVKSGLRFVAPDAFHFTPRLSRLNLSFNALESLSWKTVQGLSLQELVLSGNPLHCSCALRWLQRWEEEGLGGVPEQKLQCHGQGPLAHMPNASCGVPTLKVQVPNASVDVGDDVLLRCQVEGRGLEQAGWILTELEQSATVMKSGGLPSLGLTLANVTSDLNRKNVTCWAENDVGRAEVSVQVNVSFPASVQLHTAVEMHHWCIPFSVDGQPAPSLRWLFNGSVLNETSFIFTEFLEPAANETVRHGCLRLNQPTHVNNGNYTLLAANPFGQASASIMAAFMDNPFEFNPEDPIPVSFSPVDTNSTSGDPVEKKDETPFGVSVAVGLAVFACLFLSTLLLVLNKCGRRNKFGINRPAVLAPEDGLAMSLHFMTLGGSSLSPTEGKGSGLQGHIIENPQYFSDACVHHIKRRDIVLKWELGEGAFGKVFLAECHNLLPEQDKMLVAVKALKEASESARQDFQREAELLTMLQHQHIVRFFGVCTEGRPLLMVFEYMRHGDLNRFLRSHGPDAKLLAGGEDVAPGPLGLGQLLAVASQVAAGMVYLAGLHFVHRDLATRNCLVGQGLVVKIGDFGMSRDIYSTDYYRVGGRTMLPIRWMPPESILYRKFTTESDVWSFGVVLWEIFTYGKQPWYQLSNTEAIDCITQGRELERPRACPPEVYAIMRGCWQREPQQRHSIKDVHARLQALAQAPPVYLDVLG
Procedure, shortened: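 DiscoveRx competition-binding panel of 97 kinases, measuring binding to the kinase ATP site rather than catalytic turnover. The test compound was run at a single 100 nM concentration. Results are given as % of control binding.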

[6] = Antiproliferative activity against human KMS-12-BM cells after 48 hrs by CellTiter-Glo assay; type: functional, cell-based
[7] = Antiproliferative activity against human HCT116 cells after 72 hrs by MTT assay; type: functional, cell-based; details: HCT-116, 72 h
Procedure, shortened: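 MTT viability after 72 h exposure. Cells seeded at 2500/well and left 24 h before compound addition; DMSO at 0.5% v/v final. MTT added in FBS-free medium for 3 h at 37 °C, formazan dissolved in DMSO, absorbance read at 570 nm. IC50 from a sigmoidal fit of % viability vs log concentration; triplicates on separate occasions using two different stock solutions.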

[8] = target: Non-receptor tyrosine-protein kinase TYK2 (Homo sapiens, UniProt P29597); assay: Inhibition of TYK2 (unknown origin) at 0.1 uM preincubated for 20 mins followed by [33P]ATP addition measured after 120 mins by Hotspot assay relative to control
Non-receptor tyrosine-protein kinase TYK2, sequence (P29597 whole entry): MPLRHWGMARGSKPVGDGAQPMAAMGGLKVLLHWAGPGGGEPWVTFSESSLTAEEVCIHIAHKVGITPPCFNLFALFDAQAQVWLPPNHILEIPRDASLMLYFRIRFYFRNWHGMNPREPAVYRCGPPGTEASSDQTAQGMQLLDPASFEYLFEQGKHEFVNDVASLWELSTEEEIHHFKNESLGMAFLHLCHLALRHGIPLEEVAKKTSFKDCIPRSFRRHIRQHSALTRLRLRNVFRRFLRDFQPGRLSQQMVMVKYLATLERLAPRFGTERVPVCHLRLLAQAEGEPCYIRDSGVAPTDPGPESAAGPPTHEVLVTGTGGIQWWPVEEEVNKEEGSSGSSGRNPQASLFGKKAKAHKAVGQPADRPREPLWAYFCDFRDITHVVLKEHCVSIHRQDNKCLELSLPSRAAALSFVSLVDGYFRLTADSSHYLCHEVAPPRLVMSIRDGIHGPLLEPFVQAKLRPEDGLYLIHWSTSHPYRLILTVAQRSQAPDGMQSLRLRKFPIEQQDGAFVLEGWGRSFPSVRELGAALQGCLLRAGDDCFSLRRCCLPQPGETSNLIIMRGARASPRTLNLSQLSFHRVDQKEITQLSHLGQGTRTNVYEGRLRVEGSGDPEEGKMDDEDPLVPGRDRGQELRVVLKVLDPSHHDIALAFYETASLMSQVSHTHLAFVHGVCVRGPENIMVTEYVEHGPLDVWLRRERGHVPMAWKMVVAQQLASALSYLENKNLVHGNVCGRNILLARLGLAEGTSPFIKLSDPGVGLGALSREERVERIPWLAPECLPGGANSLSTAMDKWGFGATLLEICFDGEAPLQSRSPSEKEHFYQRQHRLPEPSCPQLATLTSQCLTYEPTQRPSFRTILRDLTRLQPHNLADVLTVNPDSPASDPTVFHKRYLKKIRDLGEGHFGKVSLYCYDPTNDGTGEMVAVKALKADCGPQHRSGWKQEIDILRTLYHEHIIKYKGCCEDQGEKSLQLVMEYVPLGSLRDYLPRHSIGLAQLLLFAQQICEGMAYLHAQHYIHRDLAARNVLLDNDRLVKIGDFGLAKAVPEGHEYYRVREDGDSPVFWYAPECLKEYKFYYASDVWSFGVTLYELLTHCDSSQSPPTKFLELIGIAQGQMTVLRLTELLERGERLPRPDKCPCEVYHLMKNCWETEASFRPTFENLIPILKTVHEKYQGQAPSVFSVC
Procedure, shortened: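 Radiometric HotSpot kinase assay. Buffer: 20 mM HEPES pH 7.5, 10 mM MgCl2, 1 mM EGTA, 0.02% Brij35, 0.02 mg/mL BSA, 0.1 mM Na3VO4, 2 mM DTT, 1% DMSO. Compound added about 20 min before ATP/[33P]ATP (10 μM final). Reactions run 120 min at 25 °C, spotted on P81 filters and washed in phosphoric acid. Activity expressed relative to DMSO after background subtraction. Single-concentration panel at 100 nM in duplicate.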

[9] = target: Histone deacetylase 3/Nuclear receptor corepressor 2 (HDAC3/NCoR2) (Homo sapiens, UniProt O15379); assay: as §2, with “C-terminal His-tagged HDAC3” for “N-terminal GST-tagged HDAC6”, “428 residues)/N-terminal GST-tagged NCOR2 (395 to 489” for “1215”, “insect” for “sf9”

SMILES: O=C(CCCCCCOc1ccc2cc1COC/C=C/COCc1cccc(c1)-c1ccnc(n1)N2)NO
- half-life at 3 µM [1]: 17.3 to 26.3 min
- CLint scaled at 3 µM [2]: 178 to 272 mL/min/kg
- Activity [3]: 0%
- IC50 [4]: 0.0021 µM
- Activity [5]: 13%
- IC50 [6]: 2.11 µM
- IC50 [7]: 2.23 µM
- inhibition [8]: 56%
- IC50 [9]: 2.17 µM
